ChEMBL document CHEMBL2177013, “Synthesis and biological evaluation of tylophorine-derived dibenzoquinolines as orally active agents: exploration of the role of tylophorine e ring on biological activity” (J Med Chem, 2012)
Activity calls are given as the source filed them. The rule behind the calls is not given here.

How the values were obtained:
[1] = test system: Transmissible gastroenteritis virus; experiment: Antiviral activity against Transmissible gastroenteritis virus infected in ST cells pre-treated 2 hrs before virus infection measured 6 hrs post virus infection by immunofluorescent assay; format: functional, organism-based; conditions: Alphacoronavirus 1, ST
Procedure, shortened: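 ST cells, with or without 2 h compound pretreatment (10 concentrations), infected with TGEV at MOI 10. Immunofluorescence with anti-spike and anti-nucleocapsid antibodies at 6 hpi. EC50 from dose–response curves, mean of at least three experiments, each in duplicate.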

[2] = Growth inhibition of human HONE1 cells; format: functional
Procedure, shortened: (§1)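 Cells seeded per well: NUGC-3 4500, HONE-1 6000, MCF-7 6500, NCI-H460 2500, HepG2 10000, A549 5000; A549 grown in RPMI 1640 with 2 g/L NaHCO₃, 2 mM L-glutamine and 10% FBS. GI₅₀ = concentration giving 50% growth inhibition, mean of at least three experiments each in duplicate. Paclitaxel served as positive control.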

NUGC-3 = experiment: Growth inhibition of human NUGC3 cells; format: functional; procedure, shortened: as §1
NCI-H460 [3] = experiment: Growth inhibition of human NCI-H460 cells; format: functional; procedure, shortened: as §1
MCF7 [4] = experiment: Growth inhibition of human MCF7 cells; format: functional; procedure, shortened: as §1
A549 [5] = experiment: Growth inhibition of human A549 cells; format: functional; procedure, shortened: as §1
HepG2 = experiment: Growth inhibition of human HepG2 cells; format: functional; procedure, shortened: as §1
[6] = Cytotoxicity against mouse RAW264.7 cells; format: cell-based
Procedure, shortened: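 RAW264.7 cells stimulated with LPS/IFNγ and compound-treated in parallel with the NO assay; CC50 taken as concentration giving 50% inhibition of cell growth. Mean of at least three experiments, each in duplicate.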

RAW264.7 [7] = experiment: Antiinflammatory activity in mouse RAW264.7 cells assessed as inhibition of LPS-induced nitric oxide production incubated for 18 hrs by nitrate/nitrite assay; format: functional, cell-based; conditions: RAW264.7, 18 h
Procedure, shortened: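 RAW264.7 seeded 65000 cells/well, cultured 24 h, then medium replaced with complete medium containing IFNγ (20 ng/mL)/LPS (5 μg/mL) plus compound at various concentrations for 18 h; nitric oxide measured by Nitrate/Nitrite kit. EC50 as mean of at least three experiments, each in duplicate.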

[8] = test system: Transmissible gastroenteritis virus; experiment: Antiviral activity against Transmissible gastroenteritis virus infected in ST cells assessed as reduction in caspase-3 activation pre-treated before virus infection measured 16 hrs post virus infection by Western blotting; format: functional, organism-based
Procedure, shortened: (§2)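 ST cells pretreated with compound, then infected with TGEV. Western blot for nucleocapsid (N) protein, caspase 3 (cleavage of procaspase 3) and GAPDH at 16 hpi. Representative of at least three independent experiments.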

[9] = test system: Transmissible gastroenteritis virus; experiment: Antiviral activity against Transmissible gastroenteritis virus infected in ST cells assessed as reduction in N-protein expression pre-treated before virus infection measured 16 hrs post virus infection by Western blotting; format: functional, organism-based; procedure, shortened: as §2
RAW264.7 [10] = experiment: Reduction in LPS/INFgamma-induced COX2 protein expression in mouse RAW264.7 cells incubated for 20 hrs by Western blotting; format: functional, cell-based
Procedure, shortened: (§3)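 LPS/IFNγ-stimulated RAW264.7 cells treated with compound for 20 h. iNOS, COX-2 and GAPDH detected by Western blot; representative of at least three independent experiments.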

RAW264.7 [11] = experiment: Reduction in LPS/INFgamma-induced iNOS protein expression in mouse RAW264.7 cells incubated for 20 hrs by Western blotting; format: functional, cell-based; procedure, shortened: as §3
A549 [12] = experiment: Induction of c-Jun protein accumulation in human A549 cells incubated for 24 hrs by Western blotting; format: functional, cell-based
A549 [13] = experiment: Down regulation of cyclin A2 expression in human A549 cells incubated for 24 hrs by Western blotting; format: functional, cell-based
NCI-H460 [14] = experiment: Induction of c-Jun protein accumulation in human NCI-H460 cells incubated for 24 hrs by Western blotting; format: functional, cell-based
NCI-H460 [15] = experiment: Down regulation of cyclin A2 expression in human NCI-H460 cells incubated for 24 hrs by Western blotting; format: functional, cell-based
MCF7 [16] = experiment: Induction of c-Jun protein accumulation in human MCF7 cells incubated for 24 hrs by Western blotting; format: functional, cell-based
MCF7 [17] = experiment: Down regulation of cyclin A2 expression in human MCF7 cells incubated for 24 hrs by Western blotting; format: functional, cell-based

SMILES | EC50 [1] [nM] | GI50 [2] [nM] | GI50 (NUGC-3) [nM] | GI50 (NCI-H460 [3]) [nM] | GI50 (MCF7 [4]) [nM] | GI50 (A549 [5]) [nM] | GI50 (HepG2) [nM] | CC50 [6] [nM] | EC50 (RAW264.7 [7]) [nM] | Activity [8] | Activity [9] | Activity (RAW264.7 [10]) | Activity (RAW264.7 [11]) | Activity (A549 [12]) | Activity (A549 [13]) | Activity (NCI-H460 [14]) | Activity (NCI-H460 [15]) | Activity (MCF7 [16]) | Activity (MCF7 [17])
CCN1CCc2c(c3cc(OC)c(OC)cc3c3c(OC)c(OC)c(OC)cc23)C1 | 1140 | 1990 | 1700 | 870 | 1180 | 1410 | 2500 | – | – | – | – | – | – | – | – | – | – | – | –
CCCN1CCc2c(c3cc(OC)c(OC)cc3c3cc(OC)ccc23)C1 | 680 | 770 | 430 | 260 | 420 | 470 | 480 | – | – | – | – | – | – | – | – | – | – | – | –
CCCN1CCc2c(c3cc(OC)ccc3c3cc(OC)c(OC)cc23)C1 | 8910 | 5560 | 4630 | 3820 | 3750 | 4640 | 4480 | – | – | – | – | – | – | – | – | – | – | – | –
CCCN1CCc2c(c3ccc(OC)cc3c3cc(OC)c(OC)cc23)C1 | 8680 | 3310 | 2940 | 2400 | 2830 | 2950 | 3170 | – | – | – | – | – | – | – | – | – | – | – | –
COc1cc2c3c(c4cc(OC)c(OC)cc4c2cc1OC)CN(CC1OCCO1)CC3 | > 50000 | 22100 | 19100 | 18500 | 22400 | 31500 | 41000 | – | – | – | – | – | – | – | – | – | – | – | –
CCCN1CCc2c(c3cc(OC)ccc3c3c(OC)c(OC)ccc23)C1 | 2630 | 4750 | 3720 | 3760 | 4110 | 3670 | 6290 | – | – | – | – | – | – | – | – | – | – | – | –
CCCN1Cc2c(c3cc(OC)c(OC)cc3c3cc(OC)c(OC)cc23)C(O)C1 (stereo unspecified) | 670 | 1740 | 730 | 1080 | 1020 | 1190 | 1680 | > 4000 | 2200 | – | – | – | – | – | – | – | – | – | –
CCN1Cc2c(c3cc(OC)c(OC)cc3c3cc(OC)c(OC)cc23)C(O)C1 (stereo unspecified) | 340 | 440 | 150 | 170 | 160 | 190 | 360 | > 2000 | 380 | Active | Active | Active | Active | Active | Active | Active | Active | Active | Active
COc1cc2c3c(c4cc(OC)c(OC)cc4c2cc1OC)CN(CCCNC(=O)OC(C)(C)C)CC3 | 1030 | 4520 | 3400 | 2890 | 3350 | 3550 | 4150 | – | – | – | – | – | – | – | – | – | – | – | –
COc1cc2c3c(c4cc(OC)c(OC)cc4c2cc1OC)CN(CC(C)C)CC3 | 1360 | 1720 | 1040 | 870 | 910 | 1320 | 1810 | – | – | – | – | – | – | – | – | – | – | – | –
CCCN1Cc2c(c3cc(OC)c(OC)c(OC)c3c3cc(OC)c(OC)cc23)C(O)C1 (stereo unspecified) | 660 | 820 | 490 | 590 | 590 | 820 | 830 | – | – | – | – | – | – | – | – | – | – | – | –
COc1cc2c3c(c4cc(OC)c(OC)c(OC)c4c2cc1OC)CCN(C(C)C)C3 | 780 | 1120 | 640 | 570 | 720 | 760 | 1610 | – | – | – | – | – | – | – | – | – | – | – | –
CC(=O)O[C@H]1C(=O)[C@@]2(C)[C@H]([C@H](OC(=O)c3ccccc3)[C@]3(O)C[C@H](OC(=O)[C@H](O)[C@@H](NC(=O)c4ccccc4)c4ccccc4)C(C)=C1C3(C)C)[C@]1(OC(C)=O)CO[C@@H]1C[C@@H]2O [PACLITAXEL] | – | 20 | 20 | 30 | 30 | 60 | 180 | – | – | – | – | – | – | – | – | – | – | – | –
CCC(C)N1CCc2c(c3cc(OC)c(OC)cc3c3cc(OC)c(OC)cc23)C1 (stereo unspecified) | 730 | 1150 | 440 | 450 | 400 | 530 | 510 | – | – | – | – | – | – | – | – | – | – | – | –
